Measured values from ChEMBL document CHEMBL4725283, “Selective Peptidomimetic Inhibitors of NTMT1/2: Rational Design, Synthesis, Characterization, and Crystallographic Studies” (J Med Chem, 2020).
The source made the active and inactive calls.

How the values were obtained:
[1] = species: Homo sapiens; test: Selectivity for human NTMT1 over human NSD3 at 100 uM
Method in brief: (§1)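 Panel of 41 PKMTs, PRMTs, DNMTs and NTMT1/2, tested at 100 µM compound in duplicate (n=2).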

[2] = species: Homo sapiens; test: Selectivity for human NTMT2 over human PRDMT1 at 100 uM
Method in brief: (§2)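 Single-point panel screen against 41 PKMTs, PRMTs, DNMTs and NTMT1/2. Each compound was tested at 100 µM, in duplicate (n=2).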

[3] = species: Homo sapiens; test: Selectivity for human NTMT1 over human SET8 at 100 uM; method in brief: as §1
[4] = species: Homo sapiens; test: Selectivity for human NTMT2 over human MLL2 complex at 100 uM; method in brief: as §2
[5] = species: Homo sapiens; test: Selectivity for human NTMT1 over GST-tagged human METTL21A at 100 uM; method in brief: as §1
[6] = species: Homo sapiens; test: Selectivity for human NTMT2 over human DNMT3a at 100 uM; method in brief: as §2
[7] = species: Homo sapiens; test: Selectivity for human NTMT1 over human SETD2 at 100 uM; method in brief: as §1
[8] = species: Homo sapiens; test: Selectivity for human NTMT2 over human NSD1 at 100 uM; method in brief: as §2
[9] = molecular target: T1, N-terminal Xaa-Pro-Lys N-methyltransferase 1 (Homo sapiens) (UniProt Q9BV86); test: Non-competitive inhibition of recombinant human full-length His6-tagged NTMT1 (1 to 222 residues) expressed in Escherichia coli BL21-CodonPlus(DE3)-RIL competent cells pre-incubated for 10 mins in presence of varying levels of SAM and SAHH before fixed level of RCC1-6 addition and measured after 15 mins by fluorescence based SAHH-coupled assay; conditions: time 25.0 min
T1 sequence (whole entry): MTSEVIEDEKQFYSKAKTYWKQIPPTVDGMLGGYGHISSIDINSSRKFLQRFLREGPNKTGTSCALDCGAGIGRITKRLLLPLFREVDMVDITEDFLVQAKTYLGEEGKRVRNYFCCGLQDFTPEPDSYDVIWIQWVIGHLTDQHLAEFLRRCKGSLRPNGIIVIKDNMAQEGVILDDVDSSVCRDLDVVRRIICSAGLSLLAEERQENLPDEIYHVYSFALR
Method in brief: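 Same SAHH-coupled ThioGlo1 set-up as the substrate series: 25 mM Tris pH 7.4, 50 mM KCl, 10 µM SAHH, 0.2 µM NTMT1, 15 µM ThioGlo1, inhibitor 0–100 µM. […] Triplicate IC50 at each SAM level plotted against [SAM]/Km.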

[10] = species: Homo sapiens; test: Selectivity for human NTMT1 over human PRDMT4 at 100 uM; method in brief: as §1
[11] = molecular target: T1, N-terminal Xaa-Pro-Lys N-methyltransferase 1 (Homo sapiens); test: Substrate activity at recombinant human full-length His6-tagged NTMT1 (1 to 222 residues) expressed in Escherichia coli BL21-CodonPlus(DE3)-RIL competent cells by MALDI-MS analysis
[12] = species: Homo sapiens; test: Selectivity for human NTMT2 over human PRDMT6 at 100 uM; method in brief: as §2
[13] = species: Homo sapiens; test: Selectivity for human NTMT1 over human DNMT3b at 100 uM; method in brief: as §1

N=C(N)NCCC[C@H](NC(=O)[C@H](CCCCN)NC(=O)[C@@H]1CCCN1C(=O)Cc1ccc(O)cc1)C(N)=O
inactive: Activity [11]
> 100: Selectivity ratio [1] | Selectivity ratio [2] | Selectivity ratio [3] | Selectivity ratio [4] | Selectivity ratio [5] | Selectivity ratio [6] | Selectivity ratio [7] | Selectivity ratio [8] | Selectivity ratio [10] | Selectivity ratio [12] | Selectivity ratio [13]
active: inhibition [9]
